We go through four compounds from ChEMBL document CHEMBL1667806, “Synthesis and evaluation of anti-tubercular activity of new dithiocarbamate sugar derivatives” (2011).

≈ marks a conversion by molar mass, not a printed value.

Test [1] deals with Mycobacterium tuberculosis. Kind of test: Antimycobacterial activity against Mycobacterium bovis BCG assessed as clolony forming unit at 125 ug/ml after 21 days in presence of sucrose. The format is functional, variant bovis BCG. The procedure, abridged: (§1)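 M. bovis BCG exposed to agent, with or without sucrose or 2.5% dextran, in log-phase and stationary-phase cultures. Bactericidal activity read as viable count (log CFU/ml) at day 7 and day 21. Values given as means ± SD.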

Test [2] deals with Mycobacterium tuberculosis. Description: Antimycobacterial activity against Mycobacterium bovis BCG assessed as clolony forming unit at 125 ug/ml after 7 days in presence of dextrin. The format is functional, variant bovis BCG. The essentials:
as §1

For test [3], the system named is Mycobacterium tuberculosis. Kind of test: Antimycobacterial activity against Mycobacterium bovis BCG carrying pMV261. In kind it is functional. The following applies: Mycobacterium tuberculosis variant bovis BCG. The essentials: (§2)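 MIC by agar method on 7H11 supplemented with OADC. M. bovis BCG carried empty pMV261, or pMV261 overexpressing EthA or EthR from the constitutive hsp60 promoter. Results reported as MIC ranges in µg/ml.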

For test [4], the system named is Mycobacterium tuberculosis. Description: Antimycobacterial activity against Mycobacterium bovis BCG carrying pMV261::ethA. In kind it is functional. The following applies: Mycobacterium tuberculosis variant bovis BCG. The essentials: as §2
The subject of test [5] is Mycobacterium tuberculosis. Kind of test: Antimycobacterial activity against Mycobacterium bovis BCG carrying pMV261::ethR. The following applies: Mycobacterium tuberculosis variant bovis BCG. In kind it is functional. The procedure, abridged: as §2
The subject of test [6] is Mycobacterium tuberculosis. Description: Antimycobacterial activity against Mycobacterium bovis BCG assessed as clolony forming unit at 125 ug/ml after 21 days in presence of destrin. The format is functional, variant bovis BCG. The essentials:
as §1

Test [7] relates to Mycobacterium tuberculosis. Description: Antimycobacterial activity against Mycobacterium bovis BCG assessed as clolony forming unit at 125 ug/ml after 7 days in presence of sucrose. In kind it is functional, variant bovis BCG. The procedure, abridged:
as §1

In test [8] the test system is Mycobacterium tuberculosis. Description: Antimycobacterial activity against Mycobacterium bovis BCG assessed as clolony forming unit at 125 ug/ml after 7 days. The format is functional, variant bovis BCG. The essentials:
as §1

The test system of test [9] is Mycobacterium tuberculosis. Kind of test: Antimycobacterial activity against Mycobacterium bovis BCG assessed as clolony forming unit at 125 ug/ml after 21 days. In kind it is functional, variant bovis BCG. The essentials: as §1
The subject of test [10] is Mycobacterium tuberculosis. Kind of test: Antimycobacterial activity against Mycobacterium bovis BCG assessed as clolony forming unit at 313 ug/ml after 21 days in presence of destrin. In kind it is functional, variant bovis BCG. The essentials:
as §1

Test [11] concerns Mycobacterium tuberculosis. Kind of test: Antimycobacterial activity against Mycobacterium bovis BCG assessed as clolony forming unit at 313 ug/ml after 21 days. In kind it is functional, variant bovis BCG. The procedure, abridged: as §1
Test [12] relates to Mycobacterium tuberculosis. Kind of test: Antimycobacterial activity against Mycobacterium bovis BCG assessed as clolony forming unit at 313 ug/ml after 7 days. In kind it is functional, variant bovis BCG. The procedure, abridged:
as §1

The subject of test [13] is Mycobacterium tuberculosis. Kind of test: Antimycobacterial activity against Mycobacterium bovis BCG assessed as clolony forming unit at 313 ug/ml after 21 days in presence of sucrose. The format is functional, variant bovis BCG. The procedure, abridged: as §1
For test [14], the system named is Mycobacterium tuberculosis. Kind of test: Antimycobacterial activity against Mycobacterium bovis BCG assessed as clolony forming unit at 313 ug/ml after 7 days in presence of sucrose. The format is functional, variant bovis BCG. The essentials:
as §1

Test [15] concerns Mycobacterium tuberculosis. Description: Antimycobacterial activity against Mycobacterium bovis BCG assessed as clolony forming unit at 313 ug/ml after 7 days in presence of dextrin. The format is functional, variant bovis BCG. The essentials:
as §1

Test [16] deals with Mycobacterium tuberculosis. Kind of test: Antimycobacterial activity against Mycobacterium bovis BCG assessed as clolony forming unit at 4 ug/ml after 21 days. The format is functional, variant bovis BCG. The procedure, abridged:
as §1

Test [17] concerns Mycobacterium tuberculosis. Kind of test: Antimycobacterial activity against Mycobacterium bovis BCG assessed as clolony forming unit at 4 ug/ml after 21 days in presence of sucrose. In kind it is functional, variant bovis BCG. The procedure, abridged:
as §1

Test [18] has as its system Mycobacterium tuberculosis. Description: Antimycobacterial activity against Mycobacterium bovis BCG assessed as clolony forming unit at 4 ug/ml after 7 days in presence of sucrose. The format is functional, variant bovis BCG. The procedure, abridged:
as §1

Test [19] relates to Mycobacterium tuberculosis. Description: Antimycobacterial activity against Mycobacterium bovis BCG assessed as clolony forming unit at 4 ug/ml after 7 days in presence of dextrin. The format is functional, variant bovis BCG. The procedure, abridged: as §1
In test [20] the test system is Mycobacterium tuberculosis. Kind of test: Antimycobacterial activity against Mycobacterium bovis BCG assessed as clolony forming unit at 4 ug/ml after 7 days. In kind it is functional, variant bovis BCG. The essentials:
as §1

The test system of test [21] is Mycobacterium tuberculosis. Description: Antimycobacterial activity against Mycobacterium bovis BCG assessed as clolony forming unit at 4 ug/ml after 21 days in presence of destrin. In kind it is functional, variant bovis BCG. The procedure, abridged:
as §1

In the case of `CC(=O)N[C@@H]1[C@@H](O)[C@H](O)[C@@H](CO)O[C@H]1SC(=S)N1CCCC1`, the log10CFU/ml in [1] is 5.76; in test [2], 6.07; in test [6] it was 5.79; in test [7] it was 6.25; in test [8], 4.55; in test [9], 4.43. Besides, the MIC in test [3], in test [4] and in test [5] was 1 µg/mL (≈ 2.85 µM) each time.
Consider `CC(=O)N[C@@H]1[C@@H](O)[C@H](O)[C@@H](CO)O[C@H]1SC(=S)N(C)C`, for which the log10CFU/ml in [10] turned out to be 5.91; in test [11], 5.2; in test [12] it was 5.91; in test [13], 5.78; in test [14] it was 6.41; in test [15], 6.44. Further, the MIC in [3], in test [4] and in test [5] was 10 µg/mL (≈ 30.8 µM) in each case.
Take `CCc1cc(C(N)=S)ccn1` [ETHIONAMIDE]: the results for the MIC in [3], in test [4] and in test [5] were 1 µg/mL (≈ 6.02 µM), 0.5 µg/mL (≈ 3.01 µM) and 10 µg/mL (≈ 60.2 µM), respectively.
With `N.S=C(S)N1CCCC1` [PYRROLIDINE DITHIOCARBAMIC ACID, AMMONIUM SALT], the log10CFU/ml came to 4.41 in [16]; 5.56 in [17]; 6.05 in [18]; 6.93 in test [19]; 4.65 in [20]; 5.56 in test [21]. For the same compound, the MIC worked out at 0.5 µg/mL in [3], 0.5 µg/mL in test [4] and 0.25 µg/mL in [5].

A word on the MIC: it is the smallest concentration in the dilution series that meets the test's criterion for growth inhibition.
